In assay [1] the test system is MdCMS_1. As to the kind of experiment: DTNB endpoint assay, Lineweaver-Burk. The class given is biochemical, Malus domestica. The note with it: read-out: Km ± SE. In short, it runs like this:
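Recombinant apple enzyme expressed in E. coli BL21 (ORF with or without putative chloroplast transit peptide) and purified. Activity measured by DTNB (Ellman's reagent) endpoint assay. Acetyl-CoA was varied with pyruvate held saturating at 10 mM. Absorbance was corrected against an identical mixture lacking α-ketoacid. Km was obtained by regression of Lineweaver–Burk plots, with two to three replications per regression.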

Assay [2] deals with T1, MdIPMS2 (Malus domestica, UniProt A0A498KQL4).
T1 sequence (A0A498KQL4 64-634): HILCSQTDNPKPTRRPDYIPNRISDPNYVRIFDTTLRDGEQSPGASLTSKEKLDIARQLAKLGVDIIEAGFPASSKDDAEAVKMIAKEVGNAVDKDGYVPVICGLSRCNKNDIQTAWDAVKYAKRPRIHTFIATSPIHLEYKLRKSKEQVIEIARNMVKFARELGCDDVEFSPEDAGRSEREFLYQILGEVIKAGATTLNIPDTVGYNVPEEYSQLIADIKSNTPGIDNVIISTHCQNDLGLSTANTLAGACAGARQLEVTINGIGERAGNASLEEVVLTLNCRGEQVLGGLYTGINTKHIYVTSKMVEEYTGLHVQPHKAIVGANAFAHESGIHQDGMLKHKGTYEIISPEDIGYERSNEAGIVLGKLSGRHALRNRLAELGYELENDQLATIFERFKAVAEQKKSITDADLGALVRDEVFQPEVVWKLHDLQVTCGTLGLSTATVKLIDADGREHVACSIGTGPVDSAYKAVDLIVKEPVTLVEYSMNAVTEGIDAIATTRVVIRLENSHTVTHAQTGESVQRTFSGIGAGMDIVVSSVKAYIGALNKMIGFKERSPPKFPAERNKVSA
As to the kind of experiment: DTNB endpoint assay, feedback inhibition. The note with it: read-out: % inhibition at 0.05 mM. It is filed as biochemical.

Assay [3] deals with T2, MdIPMS1 (Malus domestica, UniProt A0A498I0D3).
T2 sequence (A0A498I0D3 59-236): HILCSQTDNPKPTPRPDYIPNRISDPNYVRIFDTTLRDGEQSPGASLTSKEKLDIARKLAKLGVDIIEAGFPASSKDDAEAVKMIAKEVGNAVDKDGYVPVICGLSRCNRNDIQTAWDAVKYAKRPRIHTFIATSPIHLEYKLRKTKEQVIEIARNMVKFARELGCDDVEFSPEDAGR
T2 sequence (A0A498I0D3 250-642): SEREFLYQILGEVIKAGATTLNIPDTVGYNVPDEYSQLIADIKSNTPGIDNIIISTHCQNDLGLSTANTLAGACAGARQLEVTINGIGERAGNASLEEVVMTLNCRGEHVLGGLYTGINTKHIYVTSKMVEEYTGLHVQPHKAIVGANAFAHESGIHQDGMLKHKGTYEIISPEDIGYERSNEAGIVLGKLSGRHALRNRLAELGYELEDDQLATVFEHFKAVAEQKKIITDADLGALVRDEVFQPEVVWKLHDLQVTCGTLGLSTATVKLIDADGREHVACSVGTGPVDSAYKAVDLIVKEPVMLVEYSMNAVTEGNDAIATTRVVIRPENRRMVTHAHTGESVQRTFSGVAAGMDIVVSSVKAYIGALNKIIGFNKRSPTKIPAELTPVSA
As to the kind of experiment: DTNB endpoint assay, feedback inhibition. The class given is biochemical. As to conditions: read-out: % inhibition at 0.05 mM.

The target of assay [4] is T2, MdIPMS1. In words: DTNB endpoint assay, feedback inhibition. The class given is biochemical. As to conditions: 10 mM α-ketoisovalerate; threonine range 0 to 10 mM.
The target in assay [5] is T1, MdIPMS2. As to the kind of experiment: DTNB endpoint assay, feedback inhibition. The note with it: 10 mM α-ketoisovalerate; threonine range 0 to 10 mM. It is filed as biochemical.

The text below walks through data of paper PMC7826400 (Proceedings of the National Academy of Sciences of the …, 2021).

Like-named read-outs stand apart in the source and are kept apart here.

As usually defined, the Km is the concentration of substrate that gives half-maximal velocity. With `CC(=O)SCCNC(=O)CCNC(=O)[C@H](O)C(C)(C)COP(=O)(O)OP(=O)(O)OC[C@H]1O[C@@H](n2cnc3c(N)ncnc32)[C@H](O)[C@@H]1OP(=O)(O)O` [Acetyl-CoA], the Km in assay [1] (saturating (10 mM) pyruvate) was found to be 6.6 ± 0.9 µM.

Regarding `CC(=O)C(=O)O` [Pyruvate], in assay [1] (co-substrate acetyl-CoA), the Km amounted to 2450 µM.

What is called inhibition is the change of the read-out against control, counted positive when it falls. Consider `CC(C)C[C@H](N)C(=O)O` [leucine], for which the inhibition at 50 µM is 70% in assay [2] and 40% in assay [3]. As to `C[C@@H](O)[C@H](N)C(=O)O` [threonine], the “% inhibition” value in assay [4] and in assay [5] was “both MdIPMS proteins were inhibited by elevated levels of threonine” each time. As to `CCC(=O)C(=O)O` [α-Ketobutyrate], in assay [1] (co-substrate acetyl-CoA), the Michaelis constant (Km) stood at 3560 µM.
